Reference: ChEMBL document CHEMBL1138404, “Bisindole alkaloids of the topsentin and hamacanthin classes from a marine sponge Spongosorites sp” (J Nat Prod, 2007)
In brackets after ≈: the same amount, converted by molar mass.

Tests used:
Staphylococcus aureus [1] = assay: Antibacterial activity against methicillin-resistant Staphylococcus aureus 285; type: functional
Method in brief: (§1)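 Agar dilution MIC: Mueller Hinton agar plates containing 17 serial dilutions of sample (final 25 to 0.002 μg/mL), meropenem and imipenem as standards. Strains grown 18 h at 37 °C in Fleisch extract broth (10% horse serum for some strains), spotted onto plates by automatic inoculator; MIC read after 18 h incubation.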

Salmonella typhimurium = assay: Antibacterial activity against […] Salmonella Typhimurium; type: functional, Salmonella enterica subsp. enterica serovar Typhimurium; conditions: Salmonella enterica; method in brief: as §1
Klebsiella oxytoca = assay: Antibacterial activity against […] Klebsiella oxytoca 1082E; type: functional; method in brief: as §1
Escherichia coli [2] = assay: Antibacterial activity against […] Escherichia coli 1507E; type: functional; method in brief: as §1
[3] = Cytotoxicity against human HCT15 cell line; type: cell-based; conditions: HCT-15 cells, read-out: ED50 (the source's name)
Pseudomonas aeruginosa [4] = assay: Antibacterial activity against […] Pseudomonas aeruginosa 9027; type: functional; method in brief: as §1
Streptococcus pyogenes [5] = assay: Antibacterial activity against methicillin-resistant Streptococcus pyogenes 308A; type: functional; method in brief: as §1
Escherichia coli [6] = assay: Antibacterial activity against […] Escherichia coli DC0; type: functional; method in brief: as §1
Streptococcus pyogenes [7] = assay: Antibacterial activity against methicillin-resistant Streptococcus pyogenes 77A; type: functional; method in brief: as §1
[8] = Cytotoxicity against human SK-OV-3 cell line; type: cell-based; conditions: SK-OV-3 cells, read-out: ED50 (the source's name)
Escherichia coli [9] = assay: Antibacterial activity against […] Escherichia coli 078; type: functional; method in brief: as §1
Klebsiella aerogenes = assay: Antibacterial activity against […] Klebsiella aerogenes 1522E; type: functional; method in brief: as §1
Staphylococcus aureus [10] = assay: Antibacterial activity against methicillin-resistant Staphylococcus aureus SG511; type: functional; method in brief: as §1
[11] = Cytotoxicity against human A549 cell line; type: cell-based; conditions: A549 cells, read-out: ED50 (the source's name)
Staphylococcus aureus [12] = assay: Antibacterial activity against methicillin-resistant Staphylococcus aureus 503; type: functional; method in brief: as §1
Enterobacter cloacae [13] = assay: Antibacterial activity against […] Enterobacter cloacae P99; type: functional; method in brief: as §1
Escherichia coli [14] = assay: Antibacterial activity against […] Escherichia coli TEM; type: functional; method in brief: as §1
[15] = Cytotoxicity against human SK-MEL-2 cell line; type: cell-based; conditions: SK-MEL-2 cells, read-out: ED50 (the source's name)
Enterococcus faecium = assay: Antibacterial activity against […] Streptococcus faecium MD8b; type: functional; method in brief: as §1
Pseudomonas aeruginosa [16] = assay: Antibacterial activity against […] Pseudomonas aeruginosa 1771; type: functional; method in brief: as §1
Enterobacter cloacae [17] = assay: Antibacterial activity against […] Enterobacter cloacae 1321E; type: functional; method in brief: as §1
[18] = Cytotoxicity against human XF498 cell line; type: cell-based; conditions: XF498 cells, read-out: ED50 (the source's name)
Escherichia coli [19] = assay: Antibacterial activity against […] Escherichia coli DC2; type: functional; method in brief: as §1
Pseudomonas aeruginosa [20] = assay: Antibacterial activity against […] Pseudomonas aeruginosa 1771M; type: functional; method in brief: as §1
Pseudomonas aeruginosa [21] = assay: Antibacterial activity against […] Pseudomonas aeruginosa 1592E; type: functional; method in brief: as §1

| SMILES | MIC (Staphylococcus aureus [1]) | MIC (Klebsiella oxytoca) | CC50 [3] | MIC (Streptococcus pyogenes [5]) | MIC (Streptococcus pyogenes [7]) | CC50 [8] | MIC (Staphylococcus aureus [10]) | CC50 [11] | MIC (Staphylococcus aureus [12]) | CC50 [15] | MIC (Pseudomonas aeruginosa [16]) | CC50 [18] | MIC (Escherichia coli [19]) | MIC (Pseudomonas aeruginosa [20]) | MIC (Pseudomonas aeruginosa [21]) | other results |
| --- | --- | --- | --- | --- | --- | --- | --- | --- | --- | --- | --- | --- | --- | --- | --- | --- |
| O=C1NC[C@@H](c2c[nH]c3cc(Br)ccc23)N=C1c1c[nH]c2ccccc12 [(R)-6'-DEBROMOHAMACANTHIN B] | 12.5 µg/mL (≈ 30.7 µM) | 25 µg/mL (≈ 61.4 µM) | 4.2 µg/mL (≈ 10.3 µM) | 6.3 µg/mL (≈ 15.5 µM) | 12.5 µg/mL (≈ 30.7 µM) | 8.5 µg/mL (≈ 20.9 µM) | 12.5 µg/mL (≈ 30.7 µM) | 3.71 µg/mL (≈ 9.11 µM) | 12.5 µg/mL (≈ 30.7 µM) | 7.6 µg/mL (≈ 18.7 µM) | 25 µg/mL (≈ 61.4 µM) | 8.3 µg/mL (≈ 20.4 µM) | 25 µg/mL (≈ 61.4 µM) | 25 µg/mL (≈ 61.4 µM) | > 25 µg/mL | MIC (Salmonella typhimurium): > 25 µg/mL; MIC (Escherichia coli [2]): > 25 µg/mL; MIC (Pseudomonas aeruginosa [4]): > 25 µg/mL; MIC (Escherichia coli [6]): > 25 µg/mL; MIC (Escherichia coli [9]): > 25 µg/mL; MIC (Klebsiella aerogenes): > 25 µg/mL; MIC (Enterobacter cloacae [13]): > 25 µg/mL; MIC (Escherichia coli [14]): > 25 µg/mL; MIC (Enterococcus faecium): > 25 µg/mL; MIC (Enterobacter cloacae [17]): > 25 µg/mL |
| COc1cccc2c1C(=O)c1c(O)c3c(c(O)c1C2=O)C[C@@](O)(C(=O)CO)C[C@@H]3O[C@H]1C[C@H](N)[C@H](O)[C@H](C)O1 [DOXORUBICIN] |  |  | 0.02 µg/mL (≈ 0.0368 µM) |  |  | 0.03 µg/mL (≈ 0.0552 µM) |  | 0.01 µg/mL (≈ 0.0184 µM) |  | 0.01 µg/mL (≈ 0.0184 µM) |  | 0.01 µg/mL (≈ 0.0184 µM) |  |  |  |  |
| O=C1N[C@@H](c2c[nH]c3cc(Br)ccc23)CN=C1c1c[nH]c2cc(Br)ccc12 [HAMACANTHIN A] |  |  | 4.66 µg/mL (≈ 9.59 µM) |  |  | 5.24 µg/mL (≈ 10.8 µM) |  | 4.49 µg/mL (≈ 9.24 µM) |  | 5.44 µg/mL (≈ 11.2 µM) |  | 5.6 µg/mL (≈ 11.5 µM) |  |  |  |  |
| O=C1NC[C@H](c2c[nH]c3cc(Br)ccc23)N=C1c1c[nH]c2cc(Br)ccc12 [HAMACANTHIN B] |  |  | 1.52 µg/mL (≈ 3.13 µM) |  |  | 2.61 µg/mL (≈ 5.37 µM) |  | 2.14 µg/mL (≈ 4.4 µM) |  | 1.59 µg/mL (≈ 3.27 µM) |  | 2.93 µg/mL (≈ 6.03 µM) |  |  |  |  |
| C[C@@H](O)[C@H]1C(=O)N2C(C(=O)O)=C(S[C@@H]3CN[C@H](C(=O)N(C)C)C3)[C@H](C)[C@H]12 [MEROPENEM] | 0.098 µg/mL (≈ 0.256 µM) | 0.049 µg/mL (≈ 0.128 µM) |  | 0.004 µg/mL (≈ 0.0104 µM) | 0.004 µg/mL (≈ 0.0104 µM) |  | 0.049 µg/mL (≈ 0.128 µM) |  | 0.049 µg/mL (≈ 0.128 µM) |  | 0.391 µg/mL (≈ 1.02 µM) |  | 0.013 µg/mL (≈ 0.0339 µM) | 0.049 µg/mL (≈ 0.128 µM) | 0.098 µg/mL (≈ 0.256 µM) |  |
| O=C(C1=NC(c2c[nH]c3cc(Br)ccc23)CN1)c1c[nH]c2ccccc12 (stereo not given) [SPONGOTINE A] |  |  | 9.8 µg/mL (≈ 24.1 µM) |  |  | 3.71 µg/mL (≈ 9.11 µM) |  | 6.82 µg/mL (≈ 16.7 µM) |  | 5.04 µg/mL (≈ 12.4 µM) |  | 7.22 µg/mL (≈ 17.7 µM) |  |  |  |  |
| O=C(C1=NC(c2c[nH]c3ccccc23)CN1)c1c[nH]c2cc(Br)ccc12 (stereo not given) [SPONGOTINE B] | 25 µg/mL (≈ 61.4 µM) | 25 µg/mL (≈ 61.4 µM) | > 30 µg/mL | 25 µg/mL (≈ 61.4 µM) | 25 µg/mL (≈ 61.4 µM) | > 30 µg/mL | 25 µg/mL (≈ 61.4 µM) | > 30 µg/mL | 25 µg/mL (≈ 61.4 µM) | > 30 µg/mL | > 25 µg/mL | > 30 µg/mL | 25 µg/mL (≈ 61.4 µM) | 25 µg/mL (≈ 61.4 µM) | > 25 µg/mL | MIC (Salmonella typhimurium): > 25 µg/mL; MIC (Escherichia coli [2]): > 25 µg/mL; MIC (Pseudomonas aeruginosa [4]): > 25 µg/mL; MIC (Escherichia coli [6]): > 25 µg/mL; MIC (Escherichia coli [9]): > 25 µg/mL; MIC (Klebsiella aerogenes): > 25 µg/mL; MIC (Enterobacter cloacae [13]): > 25 µg/mL; MIC (Escherichia coli [14]): > 25 µg/mL; MIC (Enterococcus faecium): > 25 µg/mL; MIC (Enterobacter cloacae [17]): > 25 µg/mL |
| O=C(C1=NC(c2c[nH]c3cc(Br)ccc23)CN1)c1c[nH]c2cc(Br)ccc12 (stereo not given) [SPONGOTINE C] |  |  | 4.88 µg/mL (≈ 10 µM) |  |  | 4.81 µg/mL (≈ 9.89 µM) |  | 5.22 µg/mL (≈ 10.7 µM) |  | 4.82 µg/mL (≈ 9.91 µM) |  | 5.16 µg/mL (≈ 10.6 µM) |  |  |  |  |
